ChEMBL document CHEMBL4196155 (J Med Chem, 2018)
Activity calls are given as the source filed them. No cut-off for these calls is given here.

How the values were obtained:
[1] = target: T1, Melatonin receptor type 1A (Homo sapiens, UniProt P48039); experiment: Intrinsic agonist activity at human MT1 receptor expressed in […] NIH/3T3 cell membranes assessed as induction of G protein activation incubated for 30 mins by [35S]GTPgammaS binding assay relative to melatonin; type: functional
Method in brief: (§1)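 NIH3T3 membranes bearing cloned human MT1 or MT2 (15–25 μg protein) incubated 30 min at 30 °C with [35S]GTPγS 0.3–0.5 nM, GDP 50 μM, NaCl 100 mM, MgCl2 3 mM. […] Maximal stimulation above basal was divided by that of 100 nM MLT in the same experiment. Run in triplicate.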

[2] = target: T1, Melatonin receptor type 1A; experiment: biochemical
[3] = target: T2, Melatonin receptor type 1B (Homo sapiens) (UniProt P49286); experiment: Intrinsic agonist activity at human MT2 receptor expressed in […] NIH/3T3 cell membranes assessed as induction of G protein activation incubated for 30 mins by [35S]GTPgammaS binding assay relative to melatonin; type: functional; method in brief: as §1
T2 sequence (whole entry): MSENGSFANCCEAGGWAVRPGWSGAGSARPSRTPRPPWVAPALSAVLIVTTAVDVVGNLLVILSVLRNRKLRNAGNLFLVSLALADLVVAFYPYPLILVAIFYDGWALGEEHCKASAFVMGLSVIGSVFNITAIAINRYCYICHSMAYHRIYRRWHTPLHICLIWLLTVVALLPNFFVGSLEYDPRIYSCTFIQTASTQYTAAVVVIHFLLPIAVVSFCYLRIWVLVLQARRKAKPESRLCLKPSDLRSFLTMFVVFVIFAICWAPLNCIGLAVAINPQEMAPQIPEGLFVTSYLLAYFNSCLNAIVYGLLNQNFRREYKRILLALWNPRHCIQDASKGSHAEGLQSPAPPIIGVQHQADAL

[4] = target: T3, Melatonin receptor type 1B (Homo sapiens, UniProt P49286); experiment: biochemical
T3 sequence (P49286 whole entry): T2 sequence (whole entry)

[5] = target: T4, Fatty-acid amide hydrolase 1 (Rattus norvegicus, UniProt P97612); experiment: Inhibition of FAAH1 in Wistar rat brain homogenates using [3H]anandamide as substrate incubated for 30 mins by liquid scintillation counting method
T4 sequence (P97612 whole entry): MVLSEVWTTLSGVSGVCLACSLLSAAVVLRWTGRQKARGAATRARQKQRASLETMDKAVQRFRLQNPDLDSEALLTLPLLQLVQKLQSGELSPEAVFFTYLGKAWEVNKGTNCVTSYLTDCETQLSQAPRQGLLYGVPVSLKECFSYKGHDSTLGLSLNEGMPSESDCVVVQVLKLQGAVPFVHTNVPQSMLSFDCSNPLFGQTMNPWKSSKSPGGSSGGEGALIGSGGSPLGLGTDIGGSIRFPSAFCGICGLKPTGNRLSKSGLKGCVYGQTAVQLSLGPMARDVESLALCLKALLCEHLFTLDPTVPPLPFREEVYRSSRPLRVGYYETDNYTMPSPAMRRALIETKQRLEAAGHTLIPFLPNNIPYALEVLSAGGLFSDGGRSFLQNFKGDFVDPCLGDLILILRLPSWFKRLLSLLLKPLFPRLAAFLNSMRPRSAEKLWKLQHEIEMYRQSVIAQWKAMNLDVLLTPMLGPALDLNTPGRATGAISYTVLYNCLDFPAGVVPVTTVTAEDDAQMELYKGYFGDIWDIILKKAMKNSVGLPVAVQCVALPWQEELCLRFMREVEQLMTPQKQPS
Method in brief: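 Wistar rat brain homogenised in ice-cold Tris 50 mM pH 7.5 with 0.32 M sucrose, spun 1,000 × g 10 min at 4 °C; supernatant used. Homogenate (50 μg protein) incubated 30 min at 37 °C in Tris 50 mM pH 7.5, 0.05% fatty-acid-free BSA, 10 μM anandamide plus [3H]anandamide (20,000 cpm), varying compound concentrations, final DMSO 1%. Stopped with CHCl3/MeOH 1:1; aqueous [3H]ethanolamine counted. IC50 from at least two determinations.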

Oryctolagus cuniculus [6] = experiment: Reduction in hypertonic saline solution-induced elevated intraocular pressure in New Zealand White rabbit at 1 mM dosed topically before hypertonic saline solution injection measured after 120 mins; type: functional, organism-based
Method in brief: (§2)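 Male SPF New Zealand albino rabbits, 2–2.5 kg, four per compound. 0.05 mL of 1 mM solution in 0.9% NaCl, 0.1% DMSO, 0.1% EtOH was dropped into one eye, vehicle into the other, before intravitreal 0.1 mL 5% hypertonic saline. IOP was read by tonometry after oxybuprocaine 0.2% once the rise had stabilised at 30–40 mm Hg, then after treatment. Analysis by 2-way ANOVA with Bonferroni.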

Oryctolagus cuniculus [7] = experiment: Reduction in hypertonic saline solution-induced elevated intraocular pressure in New Zealand White rabbit at 1 mM dosed topically before hypertonic saline solution injection measured after 60 mins; type: functional, organism-based; method in brief: as §2
Oryctolagus cuniculus [8] = experiment: Reduction in hypertonic saline solution-induced elevated intraocular pressure in New Zealand White rabbit at 1 mM dosed topically before hypertonic saline solution injection measured after 240 mins; type: functional, organism-based; method in brief: as §2

T1 sequence (P48039 whole entry): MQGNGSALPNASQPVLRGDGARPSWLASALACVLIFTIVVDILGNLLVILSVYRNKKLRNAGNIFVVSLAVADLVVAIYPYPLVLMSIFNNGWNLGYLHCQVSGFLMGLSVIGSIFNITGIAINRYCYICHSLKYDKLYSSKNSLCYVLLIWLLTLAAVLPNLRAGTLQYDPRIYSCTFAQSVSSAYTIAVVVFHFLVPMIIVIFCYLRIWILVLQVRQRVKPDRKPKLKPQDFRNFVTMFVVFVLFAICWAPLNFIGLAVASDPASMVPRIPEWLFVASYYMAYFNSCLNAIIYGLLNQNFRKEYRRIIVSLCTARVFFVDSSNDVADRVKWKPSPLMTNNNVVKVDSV

| Structure (SMILES) | Intrinsic activity [1] | Ki [2] | Intrinsic activity [3] | Ki [4] | IC50 [5] | Activity (Oryctolagus cuniculus [6]) | Activity (Oryctolagus cuniculus [7]) | Activity (Oryctolagus cuniculus [8]) |
| --- | --- | --- | --- | --- | --- | --- | --- | --- |
| CC(=O)NCCN(C)c1cccc(OCCCCOc2cccc(O)c2)c1 | 0.27 | 186 nM | 0.18 | 603 nM | – | – | – | – |
| CC(=O)NCCN(C)c1cccc(OCCCCCCNC(=O)Oc2cccc(-c3ccccc3)c2)c1 | 0.7 | 21.4 nM | 0.75 | 33.1 nM | 1.34 nM | – | – | – |
| CC(=O)NCCN(C)c1cccc(OCCCCCCCCNC(=O)Oc2cccc(-c3ccccc3)c2)c1 | 0.85 | 31.6 nM | 0.96 | 32.4 nM | 0.63 nM | Active | inactive | – |
| CC(=O)NCCN(C)c1cccc(OCCCCNC(=O)Oc2cccc(-c3ccccc3)c2)c1 | 0.64 | 12.9 nM | 0.39 | 44.7 nM | 1.45 nM | – | – | – |
| CC(=O)NCCc1c(Br)[nH]c2ccc(OCCCCCCNC(=O)Oc3cccc(-c4ccccc4)c3)cc12 | 0.73 | 0.776 nM | 0.97 | 1.7 nM | 0.85 nM | Active | – | Active |
| CC(=O)NCCN(C)c1cccc(OCCCCCCOc2cccc(OC(=O)NC3CCCCC3)c2)c1 | 0.71 | 27.5 nM | 0.71 | 295 nM | 197 nM | – | – | – |
| CC(=O)NCCN(C)c1cccc(OCCCCCCNC(=O)Oc2cccc(-c3cccc(C(N)=O)c3)c2)c1 | 0.79 | 38.9 nM | 1.01 | 15.5 nM | 0.43 nM | Active | inactive | – |
| CC(=O)NCCN(C)c1cccc(OCCCCOc2cccc(OC(=O)NC3CCCCC3)c2)c1 | 0.07 | 34.7 nM | 0.05 | 53.7 nM | 184 nM | – | – | – |
| CC(=O)NCCN(C)c1cccc(OCCCCCCOc2cccc(O)c2)c1 | 0.62 | 58.9 nM | 0.57 | 331 nM | – | – | – | – |
| CC(=O)NCCc1c[nH]c2ccc(OCCCCCCCCNC(=O)Oc3cccc(-c4ccccc4)c3)cc12 | 0.73 | 4.9 nM | 0.53 | 6.31 nM | 4 nM | inactive | Active | inactive |
| COc1ccc2[nH]cc(CCNC(C)=O)c2c1 | – | – | – | – | – | inactive | Active | – |
| CC(=O)NCCN(C)c1cccc(OCCCCCCNC(=O)Oc2cccc(-c3cccc(O)c3)c2)c1 | 0.89 | 29.5 nM | 0.94 | 26.9 nM | 0.36 nM | Active | inactive | – |
| CC(=O)NCCN(C)c1cccc(OCCCCN)c1 | 0.32 | 3090 nM | 0.35 | 12900 nM | – | – | – | – |
| CCC(=O)NCCN(C)c1cccc(OCCCCCCNC(=O)Oc2cccc(-c3ccccc3)c2)c1 | 0.77 | 16.2 nM | 0.88 | 19.1 nM | 3.07 nM | – | – | – |
| NC(=O)c1cccc(-c2cccc(OC(=O)NC3CCCCC3)c2)c1 | – | – | – | – | – | inactive | Active | – |
| CC(=O)NCCN(C)c1cccc(OCCCCCCN)c1 | 0.34 | 447 nM | 0.08 | 398 nM | – | – | – | – |
| CC(=O)NCCc1c[nH]c2ccc(OCCCCCCNC(=O)Oc3cccc(-c4ccccc4)c3)cc12 | 0.73 | 6.03 nM | 1.02 | 4.57 nM | 2.38 nM | inactive | Active | inactive |
